This is an account of results in ChEMBL document CHEMBL3124899, “Design, synthesis, and characterization of α-ketoheterocycles that additionally target the cytosolic port Cys269 of fatty acid amide hydrolase” (J Med Chem, 2014).

The species entered for data set [1] is Mus musculus. The experiment in a line: Selectivity ratio of IC50 for mouse brain membrane KIAA1363 to IC50 for mouse FAAH.
The species entered for data set [2] is Mus musculus. The experiment in a line: Selectivity ratio of IC50 for mouse brain membrane ABHD6 to IC50 for mouse FAAH.
The species named for data set [3] is Mus musculus. Briefly: Selectivity ratio of IC50 for mouse brain membrane MAGL to IC50 for mouse FAAH.
Data set [4] concerns the target T1, Fatty-acid amide hydrolase 1 (Rattus norvegicus) (UniProt P97612).
T1 sequence (whole entry): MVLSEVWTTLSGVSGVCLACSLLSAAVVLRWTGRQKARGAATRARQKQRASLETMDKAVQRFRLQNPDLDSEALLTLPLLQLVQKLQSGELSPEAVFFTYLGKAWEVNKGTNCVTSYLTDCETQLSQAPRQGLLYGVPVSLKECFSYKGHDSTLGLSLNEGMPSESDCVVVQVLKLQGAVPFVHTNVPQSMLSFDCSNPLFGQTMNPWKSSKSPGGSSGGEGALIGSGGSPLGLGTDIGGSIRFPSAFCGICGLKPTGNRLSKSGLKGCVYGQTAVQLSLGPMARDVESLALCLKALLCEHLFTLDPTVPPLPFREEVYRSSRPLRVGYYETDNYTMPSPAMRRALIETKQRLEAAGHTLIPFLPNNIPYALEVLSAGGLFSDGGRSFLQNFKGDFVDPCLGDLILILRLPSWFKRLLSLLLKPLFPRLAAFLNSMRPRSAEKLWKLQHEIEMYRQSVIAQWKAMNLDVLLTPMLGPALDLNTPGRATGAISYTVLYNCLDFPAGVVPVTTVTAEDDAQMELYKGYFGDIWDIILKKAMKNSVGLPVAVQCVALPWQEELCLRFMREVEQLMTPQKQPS
Briefly: Noncompetitive inhibition of recombinant rat FAAH expressed in Escherichia coli assessed as breakdown of [14C]-oleamide at 3 to 5 nM preincubated for 3 hrs by Lineweaver-Burk plot analysis.

In data set [5] the target is T2, Fatty-acid amide hydrolase 1 (Rattus norvegicus, UniProt P97612).
T2 sequence (P97612 whole entry): T1 sequence (whole entry)
Briefly: Time-dependent inhibition of recombinant rat FAAH expressed in Escherichia coli assessed as breakdown of [14C]-oleamide preincubated for 6 hrs by Dixon plot analysis. The method in brief:
(§1)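 The reaction used 20 μM 14C-oleamide in pH 9.0 Tris/EDTA/Triton X-100/Hepes buffer at 20–23 °C, at three inhibitor concentrations. HCl-quenched time points were analysed by EtOAc extraction and TLC for oleic acid formation. Ki came from a Dixon plot.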

In data set [6] the target is T1, Fatty-acid amide hydrolase 1 (Rattus norvegicus). Briefly: Irreversible inhibition of recombinant rat FAAH expressed in Escherichia coli assessed as remaining activity at IC80 preincubated for 3 hrs followed by 370 fold dilution measured after 18 hrs.
The target is the same in data set [7]. Conditions: 5 to 10 nM.
For data set [8], the target named is T2, Fatty-acid amide hydrolase 1. Briefly: Time-dependent inhibition of recombinant rat FAAH expressed in Escherichia coli assessed as breakdown of [14C]-oleamide preincubated for 1 hr by Dixon plot analysis. A digest of the protocol: as §1
The target is the same in data set [9]. Briefly: Inhibition of recombinant rat FAAH expressed in Escherichia coli assessed as breakdown of [14C]-oleamide by Dixon plot analysis. A digest of the protocol:
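Purified rat FAAH expressed in E. coli, with no inhibitor preincubation. The enzyme was at 1 nM, or 800, 500 or 200 pM for tight binders. It was mixed with 20 μM 14C-oleamide in pH 9.0 Tris/EDTA/glycerol/Triton X-100/Hepes buffer at room temperature, with three inhibitor concentrations. Aliquots were quenched in 0.1 N HCl at three time points, extracted with EtOAc and separated by TLC. Ki came from a Dixon plot.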

Data set [10] is described as follows: Chemical stability in enzymatic assay buffer assessed as transient enzyme adduct formation. In kind it is ADME.
Data set [11] has as its target T1, Fatty-acid amide hydrolase 1 (Rattus norvegicus). The experiment in a line: Competitive reversible inhibition of recombinant rat FAAH expressed in Escherichia coli using [14C]-oleamide as substrate at 3 to 5 nM preincubated for 3 hrs by Lineweaver-Burk plot analysis.
The nature of data set [12]: Chemical stability in assay buffer assessed as compound hydrolysis after 6 hrs. In kind it is physicochemical.
Data set [13] concerns the target T2, Fatty-acid amide hydrolase 1. Briefly: Time-dependent inhibition of recombinant rat FAAH expressed in Escherichia coli assessed as breakdown of [14C]-oleamide preincubated for 3 hrs by Dixon plot analysis. A digest of the protocol:
as §1

For data set [14], the system named is Mus musculus. Briefly: In vivo inhibition of FAAH in C57Bl/6J mouse assessed as increase in AEA level in brain at 30 mg/kg, ip after 3 hrs relative to vehicle-treated control. It is filed as functional. Conditions: route intraperitoneal. The method in brief:
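Male C57Bl/6J mice (<6 months, 20–28 g), n = 3, received 30 mg/kg i.p. in 18:1:1 saline/ethanol/emulphor at 10 μL/g. Brains were taken 3 h later and homogenized in CHCl3/MeOH/Tris with d4-PEA, d4-AEA and pentadecanoic acid standards. The organic extract was quantified by LC–ESI-MS/MS in positive mode and compared with vehicle-treated mice.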

The target in data set [15] is T1, Fatty-acid amide hydrolase 1 (Rattus norvegicus). Briefly: Competitive reversible inhibition of recombinant rat FAAH expressed in Escherichia coli using [14C]-oleamide as substrate at 1 to 5 nM preincubated for 3 hrs by Lineweaver-Burk plot analysis.
For data set [16] the target is unchanged. Briefly: Noncompetitive inhibition of recombinant rat FAAH expressed in Escherichia coli assessed as breakdown of [14C]-oleamide at 1 to 3 nM preincubated for 3 hrs by Lineweaver-Burk plot analysis.
Data set [17] relates to Mus musculus. The experiment in a line: In vivo inhibition of FAAH in C57Bl/6J mouse assessed as increase in PEA level in brain at 30 mg/kg, ip measured within 1.5 to 3 hrs. It is filed as functional, organism-based. The arrangement: dose 30 mg/kg.
The test system of data set [18] is Mus musculus. The experiment in a line: In vivo inhibition of FAAH in C57Bl/6J mouse assessed as increase in OEA level in brain at 30 mg/kg, ip measured after > 6 hrs. It is filed as functional, organism-based. Details: dose 30 mg/kg.
In data set [19] the test system is Mus musculus. The experiment in a line: In vivo inhibition of FAAH in C57Bl/6J mouse assessed as increase in OEA level in brain at 30 mg/kg, ip measured within 1.5 to 3 hrs. Details: dose 30 mg/kg. It is filed as functional, organism-based.
Data set [20] has as its system Mus musculus. Briefly: In vivo inhibition of FAAH in C57Bl/6J mouse assessed as increase in AEA level in brain at 30 mg/kg, ip measured after > 6 hrs. In kind it is functional, organism-based. Details: dose 30 mg/kg.
Data set [21] concerns the target T1, Fatty-acid amide hydrolase 1 (Rattus norvegicus). The experiment in a line: Noncompetitive inhibition of recombinant rat FAAH expressed in Escherichia coli assessed as breakdown of [14C]-oleamide at 0.5 to 5 nM preincubated for 3 hrs by Lineweaver-Burk plot analysis.
Data set [22] deals with Mus musculus. Briefly: In vivo inhibition of FAAH in C57Bl/6J mouse assessed as increase in AEA level in brain at 30 mg/kg, ip measured within 1.5 to 3 hrs. It is filed as functional, organism-based. Details: dose 30 mg/kg.
For data set [23], the system named is Mus musculus. Briefly: In vivo inhibition of FAAH in C57Bl/6J mouse assessed as increase in PEA level in brain at 30 mg/kg, ip measured after > 6 hrs. Details: dose 30 mg/kg. It is filed as functional, organism-based.
Data set [24] deals with T1, Fatty-acid amide hydrolase 1 (Rattus norvegicus). Briefly: Noncompetitive inhibition of recombinant rat FAAH expressed in Escherichia coli assessed as breakdown of [14C]-oleamide at 1 to 5 nM preincubated for 3 hrs by Lineweaver-Burk plot analysis.
The test system of data set [25] is Mus musculus. The experiment in a line: In vivo inhibition of FAAH in C57Bl/6J mouse assessed as increase in PEA level in brain at 30 mg/kg, ip measured within 2 to 3 hrs. It is filed as functional, organism-based. The arrangement: dose 30 mg/kg.
Data set [26] concerns Mus musculus. The experiment in a line: In vivo inhibition of FAAH in C57Bl/6J mouse assessed as increase in OEA level in brain at 30 mg/kg, ip measured within 2 to 3 hrs. It is filed as functional, organism-based. The arrangement: dose 30 mg/kg.
Data set [27] relates to Mus musculus. Briefly: In vivo inhibition of FAAH in C57Bl/6J mouse assessed as increase in AEA level in brain at 30 mg/kg, ip measured within 2 to 3 hrs. In kind it is functional, organism-based. The arrangement: dose 30 mg/kg.
Data set [28] has as its target T1, Fatty-acid amide hydrolase 1 (Rattus norvegicus). Conditions: 1 to 10 nM.
Data set [29] has the same target. The experiment in a line: Mixed-type inhibition of recombinant rat FAAH expressed in Escherichia coli assessed as breakdown of [14C]-oleamide preincubated for 3 hrs by Lineweaver-Burk plot analysis.

The source made the active and inactive calls. The calls are words filed in the database; no cut-off is given here.

On to `COC(=N)Cc1ccc(-c2cnc(C(=O)CCCCCCc3ccccc3)o2)nc1`, for which the Ratio IC50 in data set [1] is greater than 10000; in [2], greater than 10000; in [3], greater than 200. In addition, the inhibition entry in data set [4] is “Active”. Besides, the Ki in data set [5] was found to be 0.6 nM. Moreover, the “remaining activity after dilution” value in [6] was “Active”.
Consider `CSC(=O)Cc1ccc(-c2cnc(C(=O)CCCCCCc3ccccc3)o2)nc1`, for which the inhibition result in data set [7] is “Active”.
Consider `O=C(CCCCCCc1ccccc1)c1ncc(-c2ccc(CCl)cn2)o1`, for which, in [5], the Ki came to 24.6 nM.
As for `O=C(CCCCCCc1ccccc1)c1ncc(CCCCCBr)o1`, the figures for the Ki in [5], in [8] and in data set [9] were 6 nM, 6.1 nM and 6.1 nM, respectively.
For `N#CCCCCCc1cnc(C(=O)CCCCCCc2ccccc2)o1`, the Ki in data set [5] worked out at 4 nM.
Turning to `CSC(=O)c1ccc(-c2cnc(C(=O)CCCCCCc3ccccc3)o2)nc1`, the Stability entry in data set [10] and in data set [12] was “Stable” each time. For the same compound, in [11], the inhibition entry is “Active”. Further, the Ki in data set [13] and in [9] was 2 nM each time.
`CS(=O)(=O)/C=C/c1ccc(-c2cnc(C(=O)CCCCCCc3ccccc3)o2)nc1`: the Ratio IC50 in [1] is greater than 10000; in [2], greater than 10000; in data set [3], greater than 200. Also, in data set [4], the inhibition entry was “Active”. Further, in data set [13], the Ki came to 0.3 nM. In addition, the “fold change (FC)” value in data set [14] is 2.8. In data set [6], the “remaining activity after dilution” value is “Active”.
On to `COC(=O)c1ccc(-c2cnc(C(=O)CCCCCCc3ccccc3)o2)nc1`, for which, in [15], the inhibition result was “Active”.
`C[S+]([O-])/C=C/c1ccc(-c2cnc(C(=O)CCCCCCc3ccccc3)o2)nc1` (configuration not stated): the Ratio IC50 is greater than 10000 in [1], greater than 10000 in data set [2] and greater than 200 in data set [3]. In [16], the inhibition result is “Active”. The “fold change (FC)” value in data set [14] is recorded as 2.6. In data set [6], the “remaining activity after dilution” value was “Active”.
Consider `O=C(CCCCCCc1ccccc1)c1ncc(-c2ccc(CBr)cn2)o1`, for which the Ratio IC50 in data set [1] is greater than 10000; in data set [2] it was greater than 10000; in data set [3], greater than 200. Also, the inhibition entry in [17], in [18], in data set [19], in data set [20], in data set [21] and in data set [22] was “Active” each time. The inhibition result in data set [23] was “Active”. The Ki in data set [5] and in data set [13] was 0.2 nM in each case. For the same compound, the “fold change (FC)” value in data set [14] is 3.2. In addition, the “remaining activity after dilution” value in data set [6] is “Active”.
As to `N#CCc1ccc(-c2cnc(C(=O)CCCCCCc3ccccc3)o2)nc1`, the Ratio IC50 was greater than 10000 in data set [1], greater than 10000 in data set [2] and greater than 200 in data set [3]. The inhibition result in [17], in data set [18], in data set [24], in data set [19], in data set [20] and in [22] was “Active” throughout. Further, the inhibition entry in [23] is “Active”. Also, in [5], the Ki came out at 0.5 nM. The “fold change (FC)” value in data set [14] amounted to 3.2. For the same compound, the “remaining activity after dilution” value in data set [6] was “Active”.
Regarding `O=C(CCCCCCc1ccccc1)c1ncc(-c2ccccn2)o1`, the inhibition entry in data set [25], in data set [26], in data set [27] and in [28] was “Active” each time.
In the case of `N#C/C=C/c1ccc(-c2cnc(C(=O)CCCCCCc3ccccc3)o2)nc1`, the Ki in [5] came out at 2.7 nM. Also, the inhibition result in data set [29] is “Dose-dependent effect”. For the same compound, the “remaining activity after dilution” value in data set [6] was “Active”.
`CCOC(=O)/C=C/c1ccc(-c2cnc(C(=O)CCCCCCc3ccccc3)o2)nc1`: the inhibition result in data set [29] is “Dose-dependent effect”. In [6], the “remaining activity after dilution” value was “Active”.
On to `CCOS(=O)(=O)/C=C/c1ccc(-c2cnc(C(=O)CCCCCCc3ccccc3)o2)nc1`, for which the Ratio IC50 in data set [1] was greater than 10000; in data set [2], greater than 10000; in data set [3], greater than 200. For the same compound, the inhibition entry in data set [24] was “Active”. The Ki in data set [8] was determined as 0.3 nM. Further, the “fold change (FC)” value in data set [14] came out at 3.2. The “remaining activity after dilution” value in [6] is “Active”.
For `CSC(=O)CCCCc1cnc(C(=O)CCCCCCc2ccccc2)o1`, the inhibition entry in data set [11] was “Active”. The Stability result in data set [12] was “Stable”.
As for `CSCCCCCc1cnc(C(=O)CCCCCCc2ccccc2)o1`, in data set [13], the Ki amounted to 6.4 nM.
